Assay [1] concerns the target Histone-lysine N-methyltransferase EZH2 (Homo sapiens, UniProt Q15910). The experiment in a line: Inhibition of EZH2-mediated nuclear H3K27 methylation in human HCC1806 cells after 72 hrs by immunofluorescence analysis. Type of assay: cell-based. In short, it runs like this:
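HCC1806 breast cancer cells were exposed to compound for 72 h. Nuclear H3K27me3 was quantified by an immunofluorescence imaging assay and normalized to total H3. Values are the mean of at least three independent replicates.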

Assay [2] concerns the target EZH2/SUZ12/EED/RBBP7/RBBP4. In words: Inhibition of PRC2 complex of FLAG-EZH2, EED, SUZ12, AEBP2 and RbAp48 using histone H3 peptide (21 to 44) as substrate and [3H]SAM after 30 mins. Type of assay: protein-complex assay. To be noted: read-out: Ki(app).

IC50 and Ki data for two molecules are collected here from ChEMBL document CHEMBL2202955, “Identification of Potent, Selective, Cell-Active Inhibitors of the Histone Lysine Methyltransferase EZH2” (ACS Med Chem Lett, 2012).

Histone-lysine N-methyltransferase EZH2, sequence (Q15910 whole entry): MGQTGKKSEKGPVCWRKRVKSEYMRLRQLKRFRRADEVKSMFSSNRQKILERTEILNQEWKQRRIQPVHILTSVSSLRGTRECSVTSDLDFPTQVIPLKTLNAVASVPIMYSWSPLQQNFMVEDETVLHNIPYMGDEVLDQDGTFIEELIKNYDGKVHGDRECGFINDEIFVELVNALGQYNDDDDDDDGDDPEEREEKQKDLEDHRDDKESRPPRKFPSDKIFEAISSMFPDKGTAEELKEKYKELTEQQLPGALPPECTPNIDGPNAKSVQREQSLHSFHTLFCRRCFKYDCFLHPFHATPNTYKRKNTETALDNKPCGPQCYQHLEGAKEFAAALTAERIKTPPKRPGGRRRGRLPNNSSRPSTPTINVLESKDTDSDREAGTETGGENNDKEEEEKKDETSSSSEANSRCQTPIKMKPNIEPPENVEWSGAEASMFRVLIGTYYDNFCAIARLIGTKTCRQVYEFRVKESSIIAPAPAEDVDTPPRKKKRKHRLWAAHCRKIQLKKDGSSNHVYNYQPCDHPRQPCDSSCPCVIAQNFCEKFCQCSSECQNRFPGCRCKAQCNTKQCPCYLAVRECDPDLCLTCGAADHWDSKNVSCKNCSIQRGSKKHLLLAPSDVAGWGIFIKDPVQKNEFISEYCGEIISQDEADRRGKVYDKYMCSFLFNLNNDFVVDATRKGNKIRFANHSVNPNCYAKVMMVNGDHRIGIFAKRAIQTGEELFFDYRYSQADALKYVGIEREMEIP

Regarding `Cc1cc(C)c(CNC(=O)c2cc(-c3ccnc(N4CCN(C)CC4)c3)cc3c2cnn3C(C)C)c(=O)[nH]1`, in assay [1], the midpoint of inhibition, the IC50, lay at 2000 nM. The Ki in assay [2] amounted to 14 nM.
For `Cc1cc(C)c(CNC(=O)c2cc(C3CC3)cc3c2cnn3C(C)C)c(=O)[nH]1` the same measures were 2510 nM and 74 nM.
